Data reported in article PMC3417325 (FEBS letters, 2010).
Ends that are not written are not given here.

Assays:
S. aureus = settings: cited from earlier work
[1] = system: Staphylococcus aureus ATCC 29213; format: cell-based; settings: peptide 256 and 128 µg/ml, 15 min exposure, growth monitored 12 h
[2] = SPR, HNP1 peptides on soluble Lipid II immobilized on the chip surface; format: binding; settings: peptide at 0.1, 1 or 10 µM, supplemental Figure 1
Procedure, shortened: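 The ligand was short-chain, water-soluble farnesyl (three-isoprene) Lipid II, made with M. flavus vesicles, C18 HPLC-purified and confirmed by mass spectrometry. Signals were corrected by subtracting a control flow-cell.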

[3] = ANTS/DPX leakage assay from LUVs
Procedure, shortened: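 LUVs (250 nm, 600 µM final lipid) were loaded with 12.5 mM ANTS and 45 mM DPX by freeze-thaw and 0.4-µm extrusion, then gel-filtered. Buffer was high-salt (5 mM HEPES, 100 mM NaCl, pH 7.4) or low-salt (10 mM NaCl). Twofold defensin dilutions were added, with a water blank and 0.25% Triton X-100 for 100%. Ex 353/Em 515 nm; % leakage = (Ft−F0)/(F100−F0)×100.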

| Molecule | Activity against Gram-positive bacteria / bactericidal activity (S. aureus) | Bacterial growth after exposure to HNP1 [1] | Binding of peptide to immobilized soluble Lipid II [2] | Leakage from LUVs with increasing content of POPG ([3]; POPC:POPG = 1:0, 3:2, 2:3, 0:1, HNP1 0.19 to 100 µg/ml, 1 h, triplicate) | Membrane activity (leakage from POPG LUVs) ([3]; POPG LUVs, panel of six α-defensins, high and low salt, over 24 h (Figure 1)) |
| --- | --- | --- | --- | --- | --- |
| HNP4: fourth α-defensin discovered in neutrophils (VCSCRLVFCRRTELRVGNCLIGGVSFTYCCTRV; disulfide (positions not given here); ends not checked; UniProt P12838 64-96, looked up) | ineffective against Gram-positive bacteria | – | – | – | – |
| Human Neutrophil Peptide 1 [HNP1] | potently bactericidal | bacterial growth did not measurably recover | bound Lipid II dose-dependently | increasingly pronounced | reduced |
| HD-5: human α-defensin stored in granules of Paneth cells (peptide, UniProt Q01523 20-94, looked up, Defensin-5) Defensin alpha 5: ESLQERADEATTQKQSGEDNQDLAISFAGNGLSALRTSGSQARATCYCRTGRCATRESLSGVCEISGRLYRLCCR | potently bactericidal | – | – | – | – |
